Screening data from PubChem.
A selection: hits, their analogues and other compounds. The true share with any hit is near 3.5%.
MrgX1 allo act: positive allosteric modulators of MrgX1, primary screen, HEK293 cells, Fluo-4 calcium flux; Mas-related G-protein coupled receptor member X1 (Homo sapiens), Q96LB2; FDSS; stronger effect = higher value; B-score at 10 µM; actives 0.63% (n = 310,000);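 active means plate-corrected calcium response at least 3 library SD above typical, normal starting fluorescence, not activating the receptor alone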;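 further: compound read alongside a low EC10 to EC30 dose of BAM8-22 agonist; peak minus trough fluorescence over baseline measured at the second addition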
Target sequence (Q96LB2 whole entry, looked up): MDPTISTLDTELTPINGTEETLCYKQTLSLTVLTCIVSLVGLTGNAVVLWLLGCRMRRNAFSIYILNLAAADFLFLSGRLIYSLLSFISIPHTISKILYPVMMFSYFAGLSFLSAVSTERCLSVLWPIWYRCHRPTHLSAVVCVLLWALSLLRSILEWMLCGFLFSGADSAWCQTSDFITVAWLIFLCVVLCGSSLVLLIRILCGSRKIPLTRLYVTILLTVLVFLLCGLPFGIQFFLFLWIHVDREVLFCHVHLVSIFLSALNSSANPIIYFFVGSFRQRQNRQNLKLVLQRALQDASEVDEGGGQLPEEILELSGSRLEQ
RGS4 inh: RGS4 inhibitors, primary screen, cell-based, HEK293 M3R inducible RGS4, calcium flux; Fluo-4 calcium flux; stronger effect = higher value; triggered by carbachol at its EC20; B-score at 10 µM; Regulator of G-protein signaling 4 (Homo sapiens), P49798; actives 0.45% (n = 310,000); AID 463165, 2010;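 active means B-score, a plate-corrected calcium signal, over three deviations above library mean, with baseline fluorescence within five deviations of library mean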;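 further: RGS4 expression induced by doxycycline in cells with stable M3 receptor; B-score is computed from the integrated fluorescence ratio over baseline after carbachol; higher B-score means a larger calcium signal and so more RGS4 inhibition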
Target sequence (P49798 whole entry, looked up): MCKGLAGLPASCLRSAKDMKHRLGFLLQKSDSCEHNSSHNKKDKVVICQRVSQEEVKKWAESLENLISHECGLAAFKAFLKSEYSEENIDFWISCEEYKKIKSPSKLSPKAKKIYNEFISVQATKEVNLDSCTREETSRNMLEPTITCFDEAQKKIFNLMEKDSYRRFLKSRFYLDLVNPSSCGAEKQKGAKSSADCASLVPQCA
MrgX1 ag: agonists of human MrgX1 receptor, primary screen, HEK293 cells, Fluo-4 calcium flux | B-score at 10 µM | Fluo-4 calcium fluorescence, agonist mode; stronger effect = higher value | actives 0.44% (n = 310,000) | Mas-related G-protein coupled receptor member X1 (Homo sapiens), Q96LB2;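 active means calcium response B-score plate-corrected fluorescence ratio at least 3 library SD, with starting fluorescence B-score inside 5 SD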
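Material – MrgX1-expressing HEK293 cells · Input – 15,000 cells seeded per well · Dosing – compound as first of three additions · Times – overnight seeding, then 1 h dark dye loading · Measured by – kinetic Fluo-4 NW fluorescence of intracellular calcium · Read-out – B-scored fluorescence response ratio · Benchmarks – positive and negative control wells on each plate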
RGS4 pot: RGS4 potentiators or activators, primary screen, cell-based, HEK293 M3R inducible RGS4, calcium flux. carbachol calcium flux Fluo4; stronger effect = lower value. actives 0.92% (n = 310,000). B-score at 10 µM. AID 463111, 2010;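 active means B-score of the integrated calcium signal more than 4 SD below the library mean, with starting fluorescence not abnormally high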;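 further: negative B-score means reduced calcium response which marks RGS4 activation or potentiation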
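Detection: kinetic calcium fluorescence imaging with Fluo4-AM dye, 2 µM / Material: HEK293 cells with stable M3R and inducible RGS4 / Schedule: recording 10 s baseline at 1 Hz, 100 s post-agonist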
MrgX1 antag: antagonists of human MrgX1 receptor, primary screen, HEK293 cells, Fluo-4 calcium flux; AID 588676, 2011; BAM8-22 antagonism; stronger effect = lower value; actives 1.3% (n = 310,000); Mas-related G-protein coupled receptor member X1 (Homo sapiens), Q96LB2; B-score at 10 µM;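 active means calcium-response B-score plate-corrected more than 3 library SD below zero, starting fluorescence within 5 deviations, no agonist response on first addition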;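 further: peak minus trough fluorescence over baseline after final BAM8-22 challenge near maximal dose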
MrgX1 ant reconf: MrgX1 receptor antagonists, duplicate retest, confirmation, HEK293 cells, Fluo-4 calcium flux; shares compounds with MrgX1 antag; BAM8-22 calcium flux; stronger effect = lower value; remaining BAM8-22 calcium response % of control (stronger effect = lower value), % at 10 µM; actives 19% (n = 2,300); AID 602420, 2012;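 active means remaining agonist calcium response no higher than 100% minus 3 SD of agonist-only control wells, with starting fluorescence near control levels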;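 further: agonist BAM8-22 given at a near maximal EC90 to ECmax level; peak minus minimum fluorescence divided by baseline after agonist addition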
HEK293 Ca flux: nonspecific calcium signal in parental HEK293, confirmation, counter-screen for MrgX1 antagonist project, parental HEK293 cells, Fluo-4 calcium flux; shares compounds with MrgX1 antag; Fluo-4 calcium fluorescence, FDSS; fluorescence ratio F(max-min)/F0 at 10 µM; actives 2% (n = 4,000); AID 624111, 2012;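 active means duplicate-averaged calcium fluorescence ratio at least three times the standard deviation of buffer wells, a nonspecific response in parental cells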
HEK293 Ca counter: calcium response in parental HEK293 cells, primary screen, counter-screen for MrgX1 allosteric activator project, cell-based, Fluo-4 calcium flux, duplicate | shares compounds with MrgX1 antag | Fluo-4 fluorescence ratio; stronger effect = higher value | fluorescence ratio F(max-min)/F0 at 10 µM | actives 0.4% (n = 4,000);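 active means calcium fluorescence ratio, averaged over duplicates, at least 3 SD of the buffer-well ratio, meaning a nonspecific response in receptor-free cells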;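 further: untransfected parental HEK293 lacking MrgX1 used as counterscreen for MrgX1 allosteric activators; fluorescence change taken during the second addition on a kinetic imager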
HEK293 Ca cntr2: calcium response in parental HEK293 cells, primary screen, counter-screen for MrgX1 agonist project, cell-based, Fluo-4 calcium flux, duplicate, agonist mode. AID 624115, 2012. actives 8.7% (n = 4,000). fluorescence ratio F(max-min)/F0 at 10 µM. shares compounds with MrgX1 antag. Fluo-4 calcium fluorescence (FDSS); stronger effect = higher value;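 active means calcium fluorescence ratio at least three times the spread of buffer wells, meaning a non-specific response in parental cells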
Hits are given with their value; . = inactive; / = no result shown.

SMILES	MrgX1 allo act	RGS4 inh	MrgX1 ag	RGS4 pot	MrgX1 antag	MrgX1 ant reconf	HEK293 Ca flux	HEK293 Ca counter	HEK293 Ca cntr2
N#CN(Cc1ccccc1)Cc1ccccc1	.	.	.	.	.	/	/	/	/
CCC(C)C(=O)Nc1nc(C)c(-c2csc(Nc3cc(OC)ccc3OC)n2)s1 (stereo unspecified)	.	.	.	.	-5.9	.	.	.	.
O=S(=O)(NC1c2cccc3cccc(c23)C1N1CCNCC1)c1ccc(Cl)cc1 (stereo unspecified)	.	.	.	.	-5.8	84%	.	.	.
CCSc1nnc(NC(=O)C(CC)Oc2ccccc2)s1 (stereo unspecified)	.	.	.	.	-6.6	.	.	.	.
CC(C)Cc1ccc(C(C)C(=O)Nc2ccc(O)cc2)cc1 (stereo unspecified)	.	.	.	.	-8.2	.	.	.	66
CCOC(=O)Nc1nc(-c2ccc(Cl)cc2Cl)cs1	.	.	.	.	-5.6	.	.	.	.
COc1cc(/C=C/C(=O)OCC(=O)N2CCCc3ccccc32)ccc1OC(F)F	.	.	.	.	.	/	/	/	/
COc1ccc(N2CCN(C(=O)Cn3nnc(-c4ccc(OC)c(OC)c4)n3)CC2)cc1	.	.	.	.	.	/	/	/	/
Cc1cc2c(c(SCC(=O)N(C)c3ccccc3)n1)C(=O)OC2	.	.	.	.	.	/	/	/	/
CCn1c(SCC(=O)Nc2cccc(C)n2)nc2c1c(=O)n(C)c(=O)n2C	.	.	.	.	-5.92	.	.	.	.
CCOC(=O)c1ccc(NC(=S)NCCc2ccccc2F)cc1	.	.	.	.	-6.2	67%	.	.	.
Nc1nc(Cl)cc(NCCc2ccc(O)cc2)n1	.	.	.	.	-5.8	.	.	.	.
COc1ccc(CNC(=O)CSc2nnnn2-c2ccccc2)cc1	.	.	.	.	-9.9	.	.	.	.
COc1ccc(C2=NC(C)(C)Cc3cc(OC)c(OC)cc32)cc1	.	.	.	.	.	/	/	/	/
CC(NC(=O)c1ccccc1)C(=O)N/N=C/c1ccccc1 (stereo unspecified)	.	.	.	.	.	/	/	/	/
COc1ccc(S(=O)(=O)N2CCCCC2)cc1C(=O)N1CCCC1	.	.	.	.	-5.6	.	.	.	.
O=C(c1sc2cc(Cl)ccc2c1Cl)N1CCN(CCc2ccccn2)CC1	.	.	.	.	.	/	/	/	/
Cc1ccc(C)c(Cn2nc3c4ccccc4n(Cc4ccccc4)cc-3c2=O)c1	/	.	/	.	/	/	/	/	/
O=C(O)C1=C(C(=O)N2CCN(C(=O)c3ccco3)CC2)CCCC1	.	.	.	.	-5.6	.	.	.	.
Cc1cc(-c2ccc(C(C)C)c(S(=O)(=O)NCCN3CCC(C)CC3)c2)on1	.	.	.	.	.	/	/	/	/
CN(CCN1CCOCC1)C(=O)CC1C(=O)NCCN1Cc1ccccc1F (stereo unspecified)	.	.	.	.	-8.6	.	.	.	.
